These results are taken from ChEMBL document CHEMBL4396885, “Thioether-based 2-aminobenzamide derivatives: Novel HDAC inhibitors with potent in vitro and in vivo antitumor activity” (Eur J Med Chem, 2019).

Data set [1] has as its system A549. The experiment in a line: Cell cycle arrest in human A549 cells assessed as accumulation of cells at G2/M phase at 0.5 uM after 48 hrs by propidium iodide staining-based flow cytometry (reference value: 13.62%). In kind it is functional.
A further data set relates to HeLa. As to the kind of experiment: Antiproliferative activity against human HeLa cells assessed as decrease in cell viability after 72 hrs by CCK-8 assay. In kind it is functional, cell-based. Summed up: (§1)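 Cells grown to 70–85% confluence (A375, A549, HCT116 in RPMI1640; HeLa, SMMC7721 in DMEM; 10% FBS, 37 °C, 5% CO2), seeded 4000/well, dosed after 12 h across a concentration range, incubated 72 h, then CCK-8 for 1 h; absorbance at 450 nm. IC50 as mean ± SD of three separate experiments.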

For data set [2], the system named is A549. As to the kind of experiment: Induction of apoptosis in human A549 cells after 48 hrs by Annexin V-FITC/propidium iodide staining based flow cytometry. In kind it is functional, cell-based. The gist of the method:
(§2)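 A549 seeded 4×10⁶ cells/well, dosed after 12 h with compound at various concentrations, harvested after 48 h. Resuspended in annexin-binding buffer, stained with Annexin V-FITC and propidium iodide for 15 min in the dark, analysed by flow cytometry; means of three separate experiments.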

Data set [3] deals with A549. As to the kind of experiment: Induction of apoptosis in human A549 cells assessed as viable cells at 2 uM after 48 hrs by Annexin V-FITC/propidium iodide staining based flow cytometry (reference value: 98%). It counts as functional. Particulars: A549, 48 h, read-out: Activity. The gist of the method: as §2
(In flow cytometry, cells or beads pass a laser one at a time.)

For data set [4], the system named is A549. The experiment in a line: Antiproliferative activity against human A549 cells assessed as growth inhibition at 2 uM after 72 hrs by CCK-8 assay relative to control. It counts as functional. Conditions: A549, 72 h, read-out: GI. (In general: Tetrazolium assays rely on reduction of a dye to a coloured formazan, in cell work by metabolically active cells.)

In data set [5] the test system is A549. The experiment in a line: Cell cycle arrest in human A549 cells assessed as increase in accumulation of cells at G2/M phase after 48 hrs by propidium iodide staining-based flow cytometry. It counts as functional.
Data set [6] can be described thus: Toxicity against nude Balb/c mouse xenografted with human A549 cells assessed as no change in body weight at 25 mg/kg, ip administered twice per day for 21 days and measured every 3 days during compound dosing. It counts as organism-based. Conditions: in vivo. The gist of the method:
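Female BALB/c nude mice, 5–6 weeks, implanted s.c. in right axilla with 3×10⁶ A549 cells; randomized at ~95 mm³ tumor volume, 4 per group. Dosed ip 25 mg/kg twice daily for 21 days; vehicle controls got DMA & 5% Solutol HS-15 (5:95). Tumor size (V=length×width²/2) and body weight measured every 3 days; TGI from volume change relative to control.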
A general note: A xenograft is tissue or cells of one species grown in another, often human tumour cells in immunodeficient mice.

Data set [7] relates to A549. As to the kind of experiment: Induction of apoptosis in human A549 cells assessed as late apoptotic cells at 1 uM after 48 hrs by Annexin V-FITC/propidium iodide staining based flow cytometry (reference value: 0.637%). It counts as functional. The gist of the method:
as §2

A further data set concerns SMMC-7721. As to the kind of experiment: Antiproliferative activity against human SMMC7721 cells assessed as growth inhibition at 8 uM after 72 hrs by CCK-8 assay relative to control. It counts as functional. Conditions: SMMC-7721, 72 h, read-out: GI.
Data set [8] is described as follows: Clearance in ICR mouse at 4 mg/kg, iv after 0.08 to 24 hrs by LC-MS/MS analysis. It counts as ADME, organism-based. Particulars: in vivo. Summed up: (§3)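 Male ICR mice (29.7~37.4 g), single iv dose 4 mg/kg in DMSO:40% SBE-β-CD 20:80 (v/v). Retro-orbital blood at 0.08–24 h into EDTA-K2 tubes; plasma protein-precipitated with acetonitrile containing internal standards, analysed by LC-MS/MS; n=3 per time point; noncompartmental analysis.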

Data set [9] in a line: Half life in ICR mouse at 4 mg/kg, iv after 0.08 to 24 hrs by LC-MS/MS analysis. It counts as ADME, organism-based. Particulars: in vivo. The gist of the method: as §3
A further data set deals with Histone deacetylase 1 (Homo sapiens, UniProt Q13547). As to the kind of experiment: Inhibition of recombinant human His tagged HDAC1 expressed in baculovirus infected insect cells assessed as decrease in deacetylation of FLUOR DE LYS Green substrate preincubated for 10 mins followed by substrate addition and measured after 30 mins by fluorescence based assay.
Sequence of Histone deacetylase 1 (Q13547 whole entry): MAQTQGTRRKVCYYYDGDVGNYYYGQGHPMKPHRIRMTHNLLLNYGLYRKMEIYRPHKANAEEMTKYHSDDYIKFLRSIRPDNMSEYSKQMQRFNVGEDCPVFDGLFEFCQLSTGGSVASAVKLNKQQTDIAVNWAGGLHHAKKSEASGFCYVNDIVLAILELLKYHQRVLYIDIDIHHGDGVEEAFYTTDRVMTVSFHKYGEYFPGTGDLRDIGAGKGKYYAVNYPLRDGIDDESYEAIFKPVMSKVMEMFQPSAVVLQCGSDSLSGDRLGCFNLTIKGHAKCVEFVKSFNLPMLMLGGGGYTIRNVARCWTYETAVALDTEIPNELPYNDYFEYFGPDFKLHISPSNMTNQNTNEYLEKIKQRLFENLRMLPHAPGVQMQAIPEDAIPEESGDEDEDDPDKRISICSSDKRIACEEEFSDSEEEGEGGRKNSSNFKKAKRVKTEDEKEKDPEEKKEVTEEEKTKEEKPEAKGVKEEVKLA
Data set [10] relates to A549. The experiment in a line: Cell cycle arrest in human A549 cells assessed as accumulation of cells at G0/G1 phase at 1 uM after 48 hrs by propidium iodide staining-based flow cytometry (reference value: 73.35%). In kind it is functional.
In data set [11] the test system is HCT-116. The experiment in a line: Antiproliferative activity against human HCT116 cells assessed as growth inhibition at 2 uM after 72 hrs by CCK-8 assay relative to control. In kind it is functional. Particulars: HCT-116, 72 h, read-out: GI.
A further data set has as its target T1, Histone deacetylase 8 (Homo sapiens, UniProt Q9BY41).
T1 sequence (Q9BY41 whole entry): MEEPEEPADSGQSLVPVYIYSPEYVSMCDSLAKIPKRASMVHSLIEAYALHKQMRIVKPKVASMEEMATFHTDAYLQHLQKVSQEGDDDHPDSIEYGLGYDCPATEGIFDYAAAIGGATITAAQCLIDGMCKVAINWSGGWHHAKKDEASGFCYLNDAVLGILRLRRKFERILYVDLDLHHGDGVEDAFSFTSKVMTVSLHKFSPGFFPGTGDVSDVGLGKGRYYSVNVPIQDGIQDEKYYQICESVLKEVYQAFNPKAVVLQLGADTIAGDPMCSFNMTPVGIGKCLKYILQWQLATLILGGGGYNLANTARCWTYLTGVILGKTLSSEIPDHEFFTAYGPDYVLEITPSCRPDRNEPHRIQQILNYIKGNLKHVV
The experiment in a line: Inhibition of recombinant human HDAC8 assessed as decrease in deacetylation of FLUOR DE LYS substrate preincubated for 10 mins followed by substrate addition and measured after 30 mins by fluorescence based assay.

Data set [12] relates to A549. The experiment in a line: Cell cycle arrest in human A549 cells assessed as accumulation of cells at G2/M phase at 1 uM after 48 hrs by propidium iodide staining-based flow cytometry (reference value: 13.62%). It counts as functional.
Data set [13] can be described thus: Volume of distribution at steady state n ICR mouse at 4 mg/kg, iv after 0.08 to 24 hrs by LC-MS/MS analysis. It counts as ADME, organism-based. Particulars: in vivo, read-out: Vdss. The gist of the method:
as §3

In data set [14] the test system is A549. The experiment in a line: Cell cycle arrest in human A549 cells assessed as accumulation of cells at S phase at 0.5 uM after 48 hrs by propidium iodide staining-based flow cytometry (reference value: 12.83%). In kind it is functional.
The test system of data set [15] is HCT-116. The experiment in a line: Antiproliferative activity against human HCT116 cells assessed as decrease in cell viability after 72 hrs by CCK-8 assay. In kind it is functional, cell-based. Conditions: HCT-116, 72 h. Summed up:
as §1

The next data set has as its system A-375. The experiment in a line: Antiproliferative activity against human A375 cells assessed as decrease in cell viability after 72 hrs by CCK-8 assay. In kind it is functional, cell-based. Conditions: A-375, 72 h. The gist of the method:
as §1

A short description of data set [16]: AUC (0 to infinity) in ICR mouse at 4 mg/kg, iv after 0.08 to 24 hrs by LC-MS/MS analysis. It counts as ADME, organism-based. Details: dose 4 mg/kg, time infinity, route intravenous. Particulars: in vivo. The gist of the method:
as §3

Broadly, the IC50 is the concentration needed to halve the response being measured. The term clearance denotes the volume of plasma or blood freed of the substance per unit of time. The term half-life denotes the time in which the quantity being followed falls by half. One may read the AUC(0-inf) as total exposure, with the tail of the curve extrapolated. Low values mean less exposure, high ones more exposure. `COc1ccc(SCc2ccc(C(=O)Nc3ccccc3N)cc2)cc1`: the Activity in the data set on A549 [1] is 18.07%; in the data set with A549 [2], “Dose-dependent effect”; in the data set on A549 [5], “Dose-dependent effect”; in [6], “Non-Toxic”; in the data set with A549 [7], 10.8%; with A549 [10], 41.07%. Further, the Activity in the data set on A549 [12] was found to be 38.3%; in the data set with A549 [14] it was 17.55%. Moreover, the IC50 with HeLa was 2.39 µM; on Histone deacetylase 1, 0.016 µM; on Histone deacetylase 8 it was greater than 32 µM; with HCT-116 [15], 1.64 µM; in the data set on A-375, 3.01 µM. For the same compound, in the data set on A549 [3], the viability at 2 µM came out at 47.5%. For the same compound, the inhibition of growth at 2 µM in the data set with A549 [4] came to 45.7%; with HCT-116 [11], 73.3%. In addition, the inhibition of growth at 8 µM with SMMC-7721 stood at 80.1%. Moreover, the clearance in data set [8] is 90.1 mL/min/kg. The compound also had a half-life in [9] of 2.24 h. For the same compound, the Vd in data set [13] turned out to be 1.74 L/kg. In addition, in data set [16], the AUC(0-inf) was 740 ng·h/mL.
As for `CCc1ccc(SCc2ccc(C(=O)Nc3ccccc3N)cc2)cc1`, the Activity was 53.55% in the data set on A549 [1]; “Dose-dependent effect” in the data set with A549 [2]; “Dose-dependent effect” with A549 [5]; “Non-Toxic” in data set [6]; 14.6% in the data set with A549 [7]; 30.39% in the data set with A549 [10]. Also, the Activity in the data set on A549 [12] was determined as 59.87%; in the data set with A549 [14], 12.56%. Moreover, the IC50 with HeLa is 3.8 µM; on Histone deacetylase 1 it was 0.071 µM; on Histone deacetylase 8, greater than 32 µM; in the data set with HCT-116 [15] it was 1.74 µM; with A-375 it was 2.42 µM. Also, in the data set with A549 [3], the viability at 2 µM came to 63.5%. In addition, the figures for the inhibition of growth at 2 µM with A549 [4] and in the data set with HCT-116 [11] were 53.6% and 40.7%, respectively. Further, the inhibition of growth at 8 µM with SMMC-7721 turned out to be 82.9%. For the same compound, in [8], the clearance came to 76.3 mL/min/kg. Further, the half-life in data set [9] is 2.59 h. For the same compound, the Vd in data set [13] is 3.46 L/kg. Also, in data set [16], the AUC(0-inf) came out at 874 ng·h/mL.
